Source: the RNAGym collection of RNA variant scans (doi:10.1126/science.aae0568)
This sample holds only a part of the variants without activity.

B1: tRNA (parent)
chain: GUUCCGUUGGCGUAAUGGUAACGCGUCUCCCUCCUAAGGAGAAGACUGCGGGUUCGAGUCCCGUACGGAACG

Variants of: B1
Assay: yeast fitness relative to wild type (ratio to wild type); higher = fitter; tRNA-Arg(CCU), competitive growth, 37 C, YPD
Outline: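 Variants of the tRNA-Arg(CCU) gene were chemically synthesised with a 3% per-site mutation rate across 69 sites and placed at the native genomic locus in Saccharomyces cerevisiae. Six parallel replicates of the pooled strains were competed in YPD at 37°C for 24 hours, and gene amplicons from the start and end populations were read by 100-nucleotide paired-end sequencing. Darwinian fitness relative to wild type was derived from changes in genotype frequencies. Genotypes required ≥ 100 starting reads, and estimates < 0.5 were set to 0.5.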
For A65C A69C A70G, the yeast fitness was 0.554. Work on C62A A65C yielded a yeast fitness of 0.766. In the case of C62U G68A, the yeast fitness is reported as 0.838. In the case of G63A A69U, the yeast fitness is reported as 0.856. C62G U64C gave a yeast fitness of 0.97. With C62G U64A the yeast fitness was 0.695. C61U A65G G68A showed a yeast fitness of 0.705. Work on C62G A69G yielded a yeast fitness of 0.819. C62G A69U gave a yeast fitness of 0.839. With C60U C61G G67A the yeast fitness was at most 0.5. Work on G63C A65U yielded a yeast fitness of 0.735. G67U A70G showed a yeast fitness of 0.822. C61A A69G gave a yeast fitness of 0.584. Variant C62U A65U G68C has a yeast fitness of 0.602. A65C G67C showed a yeast fitness of 0.782. With G67C G68A the yeast fitness was 0.874. Work on G63C yielded a yeast fitness of 0.812. With G63A the yeast fitness was 0.853. For G63U, the yeast fitness was 0.825. With C62A A69G A70G the yeast fitness was 0.614. With A65G G68U the yeast fitness was 0.809. Work on A65G G68A yielded a yeast fitness of 0.924. With G63C A65U A70U the yeast fitness was 0.558. Variant C61G A65C has a yeast fitness of 0.658. Variant C61G A65G has a yeast fitness of 0.713. For G63U U64A, the yeast fitness was 0.676. Work on C62G G63C yielded a yeast fitness of 0.588. For C61G A70U, the yeast fitness was 0.772. With C61G A70G the yeast fitness was 0.685. Variant G63C A69C has a yeast fitness of 0.629. G63C A69U gave a yeast fitness of 0.709. Work on A69G A70C yielded a yeast fitness of 0.896. A69G A70G showed a yeast fitness of 1.02. For C66A A69C, the yeast fitness was 0.665. For A65U A70U, the yeast fitness was 1.11. G68C A70U gave a yeast fitness of 0.899. G68C A70G showed a yeast fitness of 0.897. C62U C66U G67A gave a yeast fitness of 0.52. C61U G68A A70G showed a yeast fitness of 0.648. C62U G63C A70C gave a yeast fitness of at most 0.5. For C62U C66G A70G, the yeast fitness was 0.574. With A65U G68A the yeast fitness was 0.729. With A69U A70G the yeast fitness was 0.871. A69U A70U showed a yeast fitness of 1.03. G63C G67C A70C showed a yeast fitness of 0.778. For C61A C66G, the yeast fitness was 0.572. For U64G A70U, the yeast fitness was 0.787. U64A G68U showed a yeast fitness of 0.728. In the case of U64A G68C, the yeast fitness is reported as 0.709. With G68A A69C the yeast fitness was 0.766. Variant C62U A65U has a yeast fitness of 0.93. C60U C62G showed a yeast fitness of 0.688. With C60U C62A the yeast fitness was at most 0.5. Work on C61U A65G yielded a yeast fitness of 1.07. Variant U64C G68C has a yeast fitness of 0.978. For U64C G68A, the yeast fitness was 0.979. Work on A65G A69U yielded a yeast fitness of 0.993. Work on C66A A70G yielded a yeast fitness of 0.764. Work on G63A G67C yielded a yeast fitness of 0.707. With C66U A70C the yeast fitness was 0.895. C62G C66G showed a yeast fitness of 0.553. Work on C62G C66A yielded a yeast fitness of at most 0.5. In the case of U64C A69U, the yeast fitness is reported as 1.07. Variant U64C A69C has a yeast fitness of 0.983. C61A C62A showed a yeast fitness of 0.603. C61A C62U gave a yeast fitness of 0.795. C61G C62G A70C showed a yeast fitness of 0.512. U64C C66U gave a yeast fitness of 0.958. Work on C60G G68C yielded a yeast fitness of 0.603. For G63A U64A, the yeast fitness was 0.864. Work on A65C yielded a yeast fitness of 1.01. A65U gave a yeast fitness of 0.993. Work on A65G yielded a yeast fitness of 0.999. A65U C66A showed a yeast fitness of 0.751. C60G C66U gave a yeast fitness of 0.599.
